# Source: PubChem (several laboratories)
# A selection: hits, their analogues and other compounds. The true share with any hit is near 4.1%.
# ATG4B inhibitor – blocks human ATG4B protease cleavage of LC3 substrate; Q9Y4P1; ATG4B cleavage of LC3-PLA2, NBD-HPC fluorescence, 1 h; inhibition, % at 8.33 µM; hit rate 0.51% among 340,000; in the data active = inhibition above about 40%
# MC4R barr agon – human MC4R agonism via beta-arrestin; P32245; U2OS MC4R beta-arrestin complementation, luminescence; percent of melanotan II response, DMSO zero; activation, % at 8.9 µM; hit rate 0.98% among 360,000; AID 540308;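 active = activation above a per-plate cutoff, the mean activation of sample wells on that plate plus 3 SD, cut at about 8% in these data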
# Target sequence (P32245 whole entry, looked up): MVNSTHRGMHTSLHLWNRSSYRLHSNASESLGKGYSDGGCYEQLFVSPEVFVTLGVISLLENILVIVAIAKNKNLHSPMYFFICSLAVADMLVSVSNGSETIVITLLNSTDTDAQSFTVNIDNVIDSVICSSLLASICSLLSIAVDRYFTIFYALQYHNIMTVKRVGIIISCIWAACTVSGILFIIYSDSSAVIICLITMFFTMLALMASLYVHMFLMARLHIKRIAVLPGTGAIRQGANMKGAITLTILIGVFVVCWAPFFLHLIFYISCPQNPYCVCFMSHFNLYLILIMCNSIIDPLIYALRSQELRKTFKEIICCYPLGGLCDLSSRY
# MC4R antag cAMP – antagonists of human melanocortin 4 receptor (MC4R); AID 540295; inhibition, % at 6.5 µM; P32245; MC4R-expressing cells, MTII-stimulated cAMP, LANCE TR-FRET; hit rate 0.48% among 360,000;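 active = inhibition above its plate's cutoff, the mean of tested wells on that plate plus 3 SD, cut at about 29% in these data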
#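 System – human MC4R-expressing U2OS cells · Also added – Melanotan II · Dosing – one concentration, 6.5 µM nominal · Timing – 30-min compound, 1-h challenge, 1-h detection, room temperature · Measured by – Eu-cAMP/anti-cAMP TR-FRET, emission 671 nm · Replicates – singlicate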
# MPTP block – inhibitors of mitochondrial permeability transition pore; hit rate 1.4% among 360,000; inhibition, % at 10 µM; isolated mouse mitochondria, Ca2+ swelling absorbance, 30 min;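 active = inhibition of 50% or more, scaled per plate between neutral and stimulator controls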
# SMARCA2 activ – activators of SMARCA2 function. MG213 cells, MMTV-luciferase reporter, dexamethasone, overnight. activation, % at 9.1 µM. hit rate 1% among 370,000; in the data active = activation above about 7.8%
# U2OS cAMP counter – counter-screen for MC4R antagonists: nonselective cAMP signaling inhibitors; shares compounds with MC4R antag cAMP; parental U2OS, forskolin cAMP, LANCE TR-FRET; inhibition, % at 6.5 µM; hit rate 26% among 1,600; AID 602193;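 active = mean inhibition over triplicates above the low-control well mean plus 3 SD, set per campaign, cut at about 13% in these data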;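 note: signal is single emission at 671 nm which falls as cellular cAMP rises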
# MC4R antag conf – human MC4R cAMP antagonism confirmation | shares compounds with MC4R antag cAMP | MC4R-expressing cells, MTII-stimulated cAMP, TR-FRET | inhibition, % at 6.5 µM | hit rate 27% among 1,600 | AID 602195; in the data active = inhibition above about 29%
# Hits are given with their value; - = inactive; . = not tested or not shown; + = active, no number; ! = not active in a repeat.
SMILES,ATG4B inhibitor,MC4R barr agon,MC4R antag cAMP,MPTP block,SMARCA2 activ,U2OS cAMP counter,MC4R antag conf
CC(=O)c1c(C)[nH]c(C(=O)Nc2nc(C)cs2)c1C,-,-,-,-,-,.,.
Cc1ccccc1C(=O)N(C)[C@H]1C[C@H]2c3[nH]c4c(-c5ccccc5)cccc4c3CCN2C(=O)[C@H]1[C@H](C)O,.,.,.,.,-,.,.
Cc1ccnc(NC(=O)c2ccccc2[N+](=O)[O-])c1,-,-,-,-,-,.,.
O=C(Nc1cccc(C(F)(F)F)c1)OCCCN1CCC2(CCC(c3ccccc3)CC2)C1=O (stereo not given),.,.,.,.,-,.,.
CCn1cc(CCC(=O)NCc2cccc(OC)c2OC)c2ccccc21,-,-,31,-,-,-,-
C[C@@H]1ON(C)[C@H]2C[C@H]3c4[nH]c5c(-c6cc(Cl)cc(Cl)c6)cccc5c4CCN3C(=O)[C@@H]12,.,.,.,.,-,.,.
FC(F)(F)Oc1cccc(Cn2ccc3ccc(-c4ccc5ccn(Cc6ccccc6)c5c4)cc32)c1,.,.,.,.,-,.,.
Cc1ccc(CNC(=O)COC(=O)Cn2nc(C)c([N+](=O)[O-])c2C)cc1,-,-,45.7,-,-,-,31.1
Cc1cc(Br)c2nc3c(c(C(=O)O)c2c1)CCCCC3,-,-,+,-,-,+,.
O=C(COC(=O)c1ccc(Cl)c([N+](=O)[O-])c1)Nc1ccccc1OC(F)F,-,-,34,-,-,21,47
CCCCCCCN(c1ccccc1)[C@@H]1C[C@H]2CCCC(=O)N3CC[C@@H](C1)[C@@H]23,-,-,34,-,-,-,34
CC(=O)C1=C(C)N(Cc2ccc(Br)cc2)C(=S)NC1c1ccc(F)cc1 (stereo not given),.,.,.,.,-,.,.
CN(C(=O)[C@@H](Cc1ccccc1)NC(=O)[C@H]1O[C@@H](n2ccc(=O)[nH]c2=O)[C@H](O)[C@@H]1O)C1CCCCC1,.,.,.,.,-,.,.
O=C1CC(N2CCN(c3nc4ccccc4s3)CC2)C(=O)N1c1ccc(F)cc1 (stereo not given),-,-,-,-,-,.,.
Cc1cccc(OCC(=O)Nc2ccc3c(c2)nc(CN2CCCCC2)n3C)c1,-,-,32.1,-,-,-,-
CC(=O)c1ccc2c(c1)N(CCCN1CCC(CCO)CC1)c1ccccc1S2,-,-,-,-,-,.,.
COc1ccc(-c2csc3ncnc(N4CCN(c5ccccc5Cl)CC4)c23)cc1,-,-,29,-,-,-,29
Cc1cc(C2(c3ccc(O)c(C)c3)C(=O)Nc3ccccc32)ccc1O,-,-,-,-,-,.,.
Cc1ccc(/C=C/C(=O)N2CCN(S(=O)(=O)c3ccc(C)c(C)c3)CC2)o1,-,-,38,-,-,-,-
Cc1ccc(Nc2nc(N/N=C/c3c[nH]c4ccccc34)nc(N3CCOCC3)n2)cc1,-,-,31.1,-,-,-,-
Cc1ccc(-c2cnc3n2CCCCC3)cc1,-,-,33,-,-,-,-
COC(=O)c1ccc(NC(=O)Nc2ccc(OC)c(OC)c2)cc1,-,-,-,-,-,.,.
CCOC(=O)Cc1cc(=O)n2[nH]cc(-c3ccc(Cl)cc3)c2n1,-,-,30,-,-,-,-
O=C(Cn1ncc(Cl)c(Cl)c1=O)Nc1ccc2c(c1)OCO2,-,-,37,-,-,28,66
O=C(NCCN1CCN(Cc2ccc([N+](=O)[O-])cc2)CC1)C(=O)Nc1ccccc1,-,-,-,-,-,.,.
SMILES,ATG4B inhibitor,MC4R barr agon,MC4R antag cAMP,MPTP block,SMARCA2 activ,U2OS cAMP counter,MC4R antag conf
Cn1cc(CN2C[C@H]3CC[C@H]2C3)c(-c2ccccc2F)n1,-,-,28.6,-,-,-,-
Cc1ccc(-c2cc(C(=O)O)c3cc(Br)ccc3n2)s1,-,-,36,-,-,16,31!
Cc1ccc(N2CCN(C(=O)c3cccc([N+](=O)[O-])c3)CC2)cc1Cl,-,-,33,-,-,-,-
O=C(CSc1nnnn1-c1ccccc1)Nc1ncc(Cc2ccccc2Cl)s1,-,-,-,-,-,.,.
COCCCNC(=S)Nc1ccc(OC(F)F)cc1C,-,-,-,-,-,.,.
O=[N+]([O-])c1cc(S(=O)(=O)C(F)(F)F)ccc1Sc1nc2ccccc2s1,-,-,56,-,-,-,43
OC(COc1ccccc1)CN1CCOCC1 (stereo not given),-,-,30,-,-,-,-
COc1ccc(CCn2c(C)cc(C(=O)CCl)c2C)cc1OC,-,-,29.9,-,-,-,-
COCCCn1c(=O)/c(=C\c2cccc(OC)c2OC)s/c1=C(/C#N)C(=O)Nc1ccc(C(=O)O)cc1,-,-,29,-,-,-,-
O=S1(=O)CC2c3ccccc3CN2CN1Cc1ccc(F)cc1 (stereo not given),.,.,.,.,-,.,.
Cc1cc(C(=O)CCl)c(C)n1CCc1ccc(F)cc1,-,-,30.5,-,-,-,33.3
Cc1cc(/C=N/n2cnnc2)c(C)n1-c1ccc(Cl)cc1,-,-,-,-,-,.,.
CC(C)(C)OC(=O)N1CCC[C@@H]1C(=O)N1CCC[C@@H]1C(=O)NCc1ccccc1,.,.,.,.,-,.,.
Cc1ccc(-c2cc(C(=O)O)c3cc(Br)ccc3n2)o1,-,-,-,-,-,.,.
Cc1ccc(C)c(NC(=O)COC(=O)c2cccc3c2C(=O)c2ccccc2C3=O)c1,-,-,33,-,-,-,-
CCOC(=O)[C@@]12CN(C(=O)OC(C)(C)C)CC=C1N(Cc1ccc(OC)cc1)C(=O)[C@H]2CC(=O)NCCc1ccccc1OC,.,.,.,.,-,.,.
COCC#Cc1ccc(CC[C@H]2O[C@H]3CC[C@@H](CO)O[C@H]3C[C@H]2n2cc(C3CC3)nn2)cc1,.,.,.,.,-,.,.
O=C(Cn1ncc(Cl)c(Cl)c1=O)NC(=O)NC1CCCCC1,-,-,38,-,-,36,67
CC(CCC(=O)O)C1CCC2C3CCC4CC(O)CCC4(C)C3CC(O)C12C (stereo not given),.,-,-,-,-,.,.
O=C(COC(=O)/C=C/c1ccco1)Nc1ncc(Cl)cc1Cl,-,-,30.8,-,-,-,-
CCOC(=O)[C@@]12CCC3=C1N(CCC3)C(=O)[C@H](CC(=O)N1CCCC1)C2,.,.,.,.,-,.,.
COc1ccc(S(=O)(=O)N[C@@H](C)C(=O)OCC(=O)Nc2cc3oc4ccccc4c3cc2OC)cc1,-,-,35,-,-,23,39
O=C(NCCOc1ccccc1)c1ccccc1[N+](=O)[O-],-,-,-,-,-,.,.
O=C(COc1ccc([N+](=O)[O-])cc1)Nc1ccc2c(c1)OCO2,-,-,32.2,-,-,-,-
CC1(C)CC(=O)C2=C(C1)OC1=C(C(=O)CC(C)(C)C1)C2c1ccc(O)cc1O,-,-,74.4,-,-,50.1,52.5
CC(=O)c1ccc(N2CCN(C(=O)c3ccc4c(=O)[nH]c5c(C(=O)NC6CCCC6)sc(=S)n5c4c3)CC2)cc1,.,.,.,.,-,.,.
